Values after ≈ are worked out from the molar mass of the structure shown.
How the values were obtained:
Assay type in all cases: functional
Escherichia coli [1] = assay: Antimicrobial activity against Escherichia coli ATCC 25922 after 24 hrs by NCCLS M7-A5 method; conditions: ATCC 25922, 24 h
Outline: (§1)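 MIC by agar dilution on Mueller-Hinton agar plates, following NCCLS M7-A5. MIC was taken as the lowest concentration with no visible growth after 24 h incubation at 37 °C.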

Candida tropicalis [2] = assay: Antimicrobial activity against Candida tropicalis MTCC 184 after 24 hrs by NCCLS M7-A5 method; conditions: MTCC 184, 24 h; outline: as §1
Aspergillus clavatus [3] = assay: Antimicrobial activity against Aspergillus clavatus MTCC 1323 after 24 hrs by NCCLS M7-A5 method; conditions: MTCC 1323, 24 h; outline: as §1
Candida albicans [4] = assay: Antimicrobial activity against Candida albicans MTCC 277 after 24 hrs by NCCLS M7-A5 method; conditions: MTCC 277, 24 h; outline: as §1
Aspergillus niger [5] = assay: Antimicrobial activity against Aspergillus niger MCIM 545 at 100 ug/disc after 48 hrs by agar cup plate method; conditions: MCIM 545, 48 h, read-out: DIZ
Outline: (§2)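 Agar cup plate diffusion with fungal inocula reseeded in Czapek Dox broth for 48 h at 25 °C. Compounds diluted in DMF, with DMF alone as control and griseofulvin as standard. Inhibition-zone diameter read by caliper, each zone measured three times and averaged.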

Candida albicans [6] = assay: Antimicrobial activity against Candida albicans MTCC 277 at 100 ug/disc after 48 hrs by agar cup plate method; conditions: MTCC 277, 48 h, read-out: DIZ; outline: as §2
Bacillus subtilis [7] = assay: Antimicrobial activity against Bacillus subtilis NCIM 2250 after 24 hrs by NCCLS M7-A5 method; conditions: NCIM 2250, 24 h; outline: as §1
Aspergillus niger [8] = assay: Antimicrobial activity against Aspergillus niger MCIM 545 after 24 hrs by NCCLS M7-A5 method; conditions: MCIM 545, 24 h; outline: as §1
Aspergillus clavatus [9] = assay: Antimicrobial activity against Aspergillus clavatus MTCC 1323 at 100 ug/disc after 48 hrs by agar cup plate method; conditions: MTCC 1323, 48 h, read-out: DIZ; outline: as §2
Escherichia coli [10] = assay: Antimicrobial activity against Escherichia coli ATCC 25922 at 100 ug/disc after 24 hrs by agar cup plate method; conditions: ATCC 25922, 24 h, read-out: DIZ
Outline: (§3)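 Agar cup plate diffusion with bacterial inocula reseeded in Mueller-Hinton broth for 24 h at 37 °C. Compounds diluted in DMF, with DMF alone as control and streptomycin as standard. Inhibition-zone diameter read by caliper, each zone measured three times and averaged.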

Bacillus subtilis [11] = assay: Antimicrobial activity against Bacillus subtilis NCIM 2250 at 100 ug/disc after 24 hrs by agar cup plate method; conditions: NCIM 2250, 24 h, read-out: DIZ; outline: as §3
Candida tropicalis [12] = assay: Antimicrobial activity against Candida tropicalis MTCC 184 at 100 ug/disc after 48 hrs by agar cup plate method; conditions: MTCC 184, 48 h, read-out: DIZ; outline: as §2

Structure (SMILES) | MIC (Escherichia coli [1]) | MIC (Candida tropicalis [2]) | MIC (Aspergillus clavatus [3]) | MIC (Candida albicans [4]) | zone of inhibition at 100 µg/disc (Aspergillus niger [5]) | zone of inhibition at 100 µg/disc (Candida albicans [6]) | MIC (Bacillus subtilis [7]) | MIC (Aspergillus niger [8]) | zone of inhibition at 100 µg/disc (Aspergillus clavatus [9]) | zone of inhibition at 100 µg/disc (Escherichia coli [10]) | zone of inhibition at 100 µg/disc (Bacillus subtilis [11]) | zone of inhibition at 100 µg/disc (Candida tropicalis [12])
CCOP(=O)(OCC)C(O)C1=C(N(C)C)C(=O)N(c2cccc(C(F)(F)F)c2)C1=O (stereo unspecified) | 10 µg/mL (≈ 22.2 µM) | 10 µg/mL (≈ 22.2 µM) | 10 µg/mL (≈ 22.2 µM) | 20 µg/mL (≈ 44.4 µM) | 16.6 mm | 15.2 mm | 15 µg/mL (≈ 33.3 µM) | 15 µg/mL (≈ 33.3 µM) | 17.4 mm | 15.7 mm | 15.4 mm | 17.2 mm
CCOP(=O)(OCC)C(O)C1=C(N(C)C)C(=O)N(c2cccc(Cl)c2)C1=O (stereo unspecified) | 20 µg/mL (≈ 48 µM) | 10 µg/mL (≈ 24 µM) | 20 µg/mL (≈ 48 µM) | 10 µg/mL (≈ 24 µM) | 13.6 mm | 16.6 mm | 10 µg/mL (≈ 24 µM) | 25 µg/mL (≈ 60 µM) | 16.2 mm | 13.5 mm | 15.8 mm | 17.1 mm
CCOP(=O)(OCC)C(O)C1=C(N(C)C)C(=O)N(c2ccccc2Cl)C1=O (stereo unspecified) | 15 µg/mL (≈ 36 µM) | 20 µg/mL (≈ 48 µM) | 15 µg/mL (≈ 36 µM) | 20 µg/mL (≈ 48 µM) | 16.6 mm | 15.1 mm | 20 µg/mL (≈ 48 µM) | 15 µg/mL (≈ 36 µM) | 16.8 mm | 15.4 mm | 13.6 mm | 16.2 mm
CCOP(=O)(OCC)C(O)C1=C(N(C)C)C(=O)N(c2ccccc2)C1=O (stereo unspecified) | 20 µg/mL (≈ 52.3 µM) | 20 µg/mL (≈ 52.3 µM) | 20 µg/mL (≈ 52.3 µM) |  |  |  | 25 µg/mL (≈ 65.4 µM) |  | 16.3 mm | 13.2 mm | 13.4 mm | 16.1 mm
CN[C@@H]1[C@H](O[C@H]2[C@H](O[C@H]3[C@H](O)[C@@H](O)[C@H](N=C(N)N)[C@@H](O)[C@@H]3N=C(N)N)O[C@@H](C)[C@]2(O)C=O)O[C@@H](CO)[C@H](O)[C@H]1O [STREPTOMYCIN] | 5 µg/mL (≈ 8.6 µM) |  |  |  |  |  | 5 µg/mL (≈ 8.6 µM) |  |  | 16.4 mm | 16.2 mm | 
CCOP(=O)(OCC)C(O)C1=C(N(C)C)C(=O)N(c2ccc(Br)cc2)C1=O (stereo unspecified) | 25 µg/mL (≈ 54.2 µM) | 15 µg/mL (≈ 32.5 µM) | 20 µg/mL (≈ 43.4 µM) | 25 µg/mL (≈ 54.2 µM) | 15.5 mm | 13.8 mm | 20 µg/mL (≈ 43.4 µM) | 20 µg/mL (≈ 43.4 µM) | 16.4 mm | 13.1 mm | 15.1 mm | 16.8 mm
CCOP(=O)(OCC)C(O)C1=C(N(C)C)C(=O)N(c2ccc(F)cc2)C1=O (stereo unspecified) | 10 µg/mL (≈ 25 µM) | 15 µg/mL (≈ 37.5 µM) | 10 µg/mL (≈ 25 µM) | 15 µg/mL (≈ 37.5 µM) | 16.4 mm | 16.5 mm | 10 µg/mL (≈ 25 µM) | 15 µg/mL (≈ 37.5 µM) | 17.3 mm | 15.8 mm | 15.6 mm | 16.7 mm
COC1=CC(=O)C[C@@H](C)[C@]12Oc1c(Cl)c(OC)cc(OC)c1C2=O [GRISEOFULVIN] |  | 5 µg/mL (≈ 14.2 µM) | 5 µg/mL (≈ 14.2 µM) | 5 µg/mL (≈ 14.2 µM) | 16.9 mm | 16.8 mm |  | 5 µg/mL (≈ 14.2 µM) | 17.6 mm |  |  | 17.3 mm
CCOP(=O)(OCC)C(O)C1=C(N(C)C)C(=O)N(c2ccc(Cl)cc2)C1=O (stereo unspecified) | 25 µg/mL (≈ 60 µM) | 25 µg/mL (≈ 60 µM) |  |  | 15.8 mm |  |  | 20 µg/mL (≈ 48 µM) |  | 13.4 mm |  | 15.9 mm
